# Compound activity from PubChem.
# A selection: hits, their analogues and other compounds. The true share with any hit is near 1.5%.
# Platelet DG rel = modulates dense granule release in human platelets | human platelet-rich plasma, SFLLRN dense granule ATP release, luminescence | inhibition, %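 (compounds screened at 7.5 µM in platelet-rich plasma)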 | 300,000 tested, 0.22% active | AID 1663;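 active = mean replicate score, as percent of positive control, at or above 50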
# SENP1 FRET inh = SENP1 (human) catalytic domain inhibition | Q9P0U3 | recombinant SENP1 catalytic domain, CyPet-SUMO1-YPet FRET cleavage | inhibition, % at 10 µM | 360,000 tested, 0.21% active;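 active = inhibition at least 30% at 10 µM, raw YFP signal under a set limit, fluorescence ratio 0.5 to 1.5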
# Target sequence (Q9P0U3 419-644 limits assumed): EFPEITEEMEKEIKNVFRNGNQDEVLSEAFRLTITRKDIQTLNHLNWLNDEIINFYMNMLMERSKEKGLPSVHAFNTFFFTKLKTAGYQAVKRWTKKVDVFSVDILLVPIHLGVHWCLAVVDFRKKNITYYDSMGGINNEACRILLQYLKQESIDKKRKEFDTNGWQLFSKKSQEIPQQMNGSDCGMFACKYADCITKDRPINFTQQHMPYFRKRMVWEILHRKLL
#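 Test system: hSENP1 catalytic domain, recombinant; Amount: 20 pM final SENP1 enzyme; Medium: Tris pH 8 buffer plus EDTA, NaCl, BME, BSA, NP40, catalase; Schedule: 50 min enzyme reaction, room temperature, light-protected; Technique: FRET fluorescence in CFP and YFP emission channels; Controls: no-enzyme wells low, DMSO-plus-enzyme wells high control.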
# Myeloid diff MLP = compounds promoting myeloid differentiation; ER-HoxA9 myeloid progenitors, lysozyme-GFP differentiation, flow cytometry; calls only at 10 µM; 360,000 tested, 1% active;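 active = normalized GFP-positive differentiation at or above the plate's own cutoff, the solvent-only control mean plus 3 SD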;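 also: cells exposed to compound for four days before flow analysis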
# VLA-4 inh = inhibition in a human VLA-4 binding assay; VLA-4 expressing cells, ligand binding flow cytometry; inhibition, % (about 7 µM as worked out from the volumes in the protocol); 330,000 tested, 0.2% active; in the data active = inhibition above about 50%
# SENP1 inh conf = confirmation of human SENP1 SUMO protease inhibitors; AID 651678; inhibition, % at 10 µM; 520 tested, 34% active; recombinant SENP1, CyPet-SUMO1-YPet FRET cleavage; shares compounds with SENP1 FRET inh; in the data active = inhibition mostly above about 35%, no sharp cut-off; inactive = mostly below about 32%
# SENP1 kin conf = SENP1 (human) inhibition, kinetic confirmation. shares compounds with SENP1 FRET inh. recombinant SENP1, CyPet-SUMO1-YPet FRET kinetic cleavage. inhibition, % at 10 µM. 520 tested, 26% active. AID 651690; in the data active = inhibition mostly above about 32%, no sharp cut-off; inactive = mostly below about 29%
# Hits are given with their value; 0 = inactive; - = no result shown; + = active, no number.
SMILES,Platelet DG rel,SENP1 FRET inh,Myeloid diff MLP,VLA-4 inh,SENP1 inh conf,SENP1 kin conf
c1cc(Nc2cccc3nccnc23)c2nccnc2c1,0,52,0,0,61,41
O=C1C(Cl)=C(Nc2ccccc2O)C(=O)N1CCc1ccccc1,0,41,0,0,0,0
Nc1ccc2oc(=O)c(-c3ccccc3)cc2c1,0,68,0,0,0,0
Clc1cc2c(nn1)Nc1ccccc1S2,0,31,0,0,0,0
COc1cc(S(=O)(=O)Nc2ccc3nc(C)sc3c2)ccc1NC(C)=O,-,36,0,0,0,0
COc1ccc(-c2ccc3c(c2)S(=O)(=O)c2cccc(C(=O)NCc4ccccc4Cl)c2C3=O)cc1OC,-,58,0,0,0,0
O=C(COC(=O)CCc1ccccc1)NCc1ccc2c(c1)OCO2,-,32,0,0,0,0
CCN(CC)S(=O)(=O)c1cccc(C(=O)OCC(=O)NCc2ccccc2OC)c1,0,0,0,0,-,-
O=C1C2CC=CCC2C(=O)N1CC1CCCO1 (stereo not given),0,0,0,0,-,-
COc1ccc(Nc2cc(C)nc3ncnn23)cc1Cl,0,29,0,0,35,0
CCOc1ccc(/C=C/C(=O)Nc2ccc(OC)cc2[N+](=O)[O-])cc1,0,70,0,0,52,34
O=C1/C(=C/c2ccc([N+](=O)[O-])cc2)Oc2cc(O)ccc21,0,62,0,0,45,0
N#C/C(=C\C=C\c1ccccc1[N+](=O)[O-])c1nc(-c2ccc3c(c2)OCO3)cs1,0,54,0,0,0,0
O=C(NC(Cc1ccccc1)C(=O)O)/C(=C\c1ccc([N+](=O)[O-])cc1)NC(=O)c1ccco1 (stereo not given),0,33,0,0,0,0
Nc1ccc(Nc2ccccc2N)cc1,0,0,0,0,-,-
O=C(NCc1ccc(Cl)cc1)C1CC(O)CN1S(=O)(=O)c1ccc(Cl)cc1 (stereo not given),0,0,0,0,-,-
Cc1ccnc(NC(=O)CCC(=O)c2cc(C)sc2C)c1,0,38,0,0,0,0
CC(=O)c1ccccc1Oc1nc(CN2CCOCC2)nc2scc(-c3cccs3)c12,0,44,0,0,52,33
Cc1cccc(C)c1-n1nnnc1-c1nc2cc3ccccc3cc2[nH]c1=O,-,63,-,-,62,45
Cc1nc2ccc(NS(=O)(=O)c3ccc(F)cc3F)cc2s1,-,58,0,0,37,0
COc1cc2cc(C)c(SCC(=O)N3CCOCC3)nc2cc1OC,0,33,0,0,0,0
CCN1/C(=C\C=C2\C(=O)N(c3ccccc3)C(=S)N2C)Sc2ccccc21,0,35,-,-,0,0
O=C(N/N=C/c1cccnc1)c1cccc(Br)c1,0,31,0,0,0,0
CCOc1ccc(N2C(=O)C(Cl)=C(Nc3ccccc3O)C2=O)cc1,0,36,0,0,0,0
CCc1ccccc1NC(=O)Cn1nnc(-c2cccs2)n1,0,0,0,0,-,-
SMILES,Platelet DG rel,SENP1 FRET inh,Myeloid diff MLP,VLA-4 inh,SENP1 inh conf,SENP1 kin conf
O=C(NCc1ccccc1)c1onc(CSc2ccc(F)c(F)c2)c1C(=O)NCc1ccccc1,0,0,0,0,-,-
COc1ccccc1NC(=O)CON=C(N)CC(=O)NC1CCCCC1,-,55,+,0,51,46
CCc1ccc(NC(=O)COC(=O)c2nc3nc(C)cc(C)n3n2)cc1,-,0,0,0,-,-
CCC(=NN=C(CC)c1ccccc1O)c1ccccc1O,-,47,0,-,130,73
CC1(C)CC(=O)C2=C(C1)Nc1ccccc1NC2c1ccccc1F (stereo not given),0,36,0,0,0,0
COc1ccc2c(c1)c1nc3ccccc3nc1n2Cc1ccc(OC)c(OC)c1,0,39,0,0,63,52
Cc1cc(F)ccc1-c1cc(C(=O)NC2CCCCC2)[nH]n1,-,0,0,-,-,-
S=C1CCSc2ccc(Cl)cc2N1,0,0,0,-,-,-
O=C1Nc2ccccc2Oc2cc([N+](=O)[O-])cc(Oc3ccccc3)c21,0,59,+,0,0,0
O=S(=O)(/N=C(/Nc1cccc2ccccc12)c1ccccc1)c1cccs1,0,0,0,0,-,-
O=C(Nc1ccc(-c2csc(Nc3cccc(C(F)(F)F)c3)n2)cc1)c1cc([N+](=O)[O-])cc(C(F)(F)F)c1,0,0,0,0,-,-
CCN(CC)CCNc1ccc(CO)c2oc3cc(Cl)ccc3c(=O)c12,-,48,0,-,55,35
Cc1ccnc2nc(C(=O)OCC(=O)NCc3cccc(Cl)c3)nn12,-,0,0,0,-,-
O=C(CC1SC(N2CCOCC2)=NC1=O)Nc1ccccc1Cl (stereo not given),-,0,0,0,-,-
Cc1nc2[nH]onc2c2nccc(=O)c12,0,52,0,0,50,48
Cn1cc(S(=O)(=O)N2CCCC2)cc1C(=O)NCc1ccccc1,0,0,0,0,-,-
Cc1ccc(S(=O)(=O)N2[C@@H](c3ccc(Cl)c(Cl)c3)C(C(=O)O)=C[C@H]2CC2CCCC2)cc1,-,0,0,0,-,-
O=C(N/N=C/c1cc(Br)c(Br)o1)c1cccnc1,0,35,0,0,0,0
CCN(CC)C(=O)Cn1cc(C(=O)C(=O)N2CC=C(c3ccccc3)CC2)c2ccccc21,-,65,0,0,63,65
COc1ccccc1N1CCN(CC(=O)Nc2ccccc2C(=O)NC(C)c2ccccc2)CC1 (stereo not given),-,0,0,0,-,-
CC(=O)Nc1ccc(CC(=O)O)cc1,0,0,0,0,-,-
CC(C)C[C@H]1C(=O)N2CCC[C@H]2[C@]2(O)O[C@](NC(=O)C3C=C4c5cccc6[nH]c(Br)c(c56)C[C@H]4N(C)C3)(C(C)C)C(=O)N12 (stereo not given in full),0,0,0,0,-,-
Cc1cccc(-n2c(SCc3cc(=O)n4ccsc4n3)nc3ccccc32)c1,0,31,0,0,40,0
Cc1cc(Cl)c(C)c(S(=O)(=O)Oc2ccccc2NC(=O)CCC(=O)O)c1Cl,-,0,0,0,-,-
Cc1nnc(NN2CCOCC2)[nH]c1=O,0,0,0,0,-,-
SMILES,Platelet DG rel,SENP1 FRET inh,Myeloid diff MLP,VLA-4 inh,SENP1 inh conf,SENP1 kin conf
O=C(c1cccc2nccnc12)N1CCCC(Nc2ccc(F)c(F)c2)C1 (stereo not given),0,0,0,0,-,-
OC(CCCN1CCC(O)(c2ccc(Cl)cc2)CC1)c1ccc(F)cc1 (stereo not given),0,0,0,0,-,-
CN(Cc1ccccc1)C(=O)[C@@H]1CCCN1S(=O)(=O)c1ccc(Cl)cc1,0,0,0,0,-,-
Oc1ccccc1NCC(O)Cn1ccc2ccccc21 (stereo not given),0,37,0,0,0,0
COC(=O)CCNC(=O)Cn1cnc2sc3c(c2c1=O)CCCC3,0,0,0,0,-,-
O=C1CCCc2c1cc(C(=O)Nc1ccc(Br)cn1)c(=O)n2-c1ccccc1,0,70,0,0,0,0
O=C1c2cc(CO)cc(O)c2C(=O)c2c(O[C@@H]3OC(CO)[C@@H](O)[C@@H](O)[C@@H]3O)cccc21 (stereo not given in full),0,43,0,0,45,0
